Laboratory results: ChEMBL document CHEMBL1134386, “Cardioselective K(ATP) channel blockers derived from a new series of m-anisamidoethylbenzenesulfonylthioureas” (J Med Chem, 2001)

Key:
Format in all cases: functional, cell-based
[1] = molecular target: T1, Sulfonylurea receptor 1, Kir6.2 (Homo sapiens) (UniProt Q14654+Q09428); assay: Antiarrhythmic effect in hSUR1/hKir6.2 (pancreatic KATP channel) transfected in CHO cells at a dose of 0.1 uM; conditions: at 0.1 µM
How it was run: (§1)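 CHO cells stably expressing SUR1/Kir6.2, seeded the day before and washed three times in PBS. Loaded with voltage dye DiBAC4(3), added as a 10 µM solution, with diazoxide, added as a 400 µM solution, both in PBS; 30 min at 37 °C. Compound added after 4 min of baseline. Fluorescence read with 488 nm excitation every 20 s for 20 min. Mean of at least four experiments.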

[2] = molecular target: T1, Sulfonylurea receptor 1, Kir6.2 (Homo sapiens); assay: Antiarrhythmic effect in hSUR1/hKir6.2 (pancreatic KATP channel) transfected in CHO cells at a dose of 1 uM; conditions: at 1 µM; how it was run: as §1
[3] = molecular target: T1, Sulfonylurea receptor 1, Kir6.2 (Homo sapiens); assay: Antiarrhythmic effect in hSUR1/hKir6.2 (pancreatic KATP channel) transfected in CHO cells at a dose of 10 uM; conditions: at 10 µM; how it was run: as §1
[4] = molecular target: T1, Sulfonylurea receptor 1, Kir6.2 (Homo sapiens); assay: Antiarrhythmic effect in hSUR1/hKir6.2 (pancreatic KATP channel) transfected in CHO cells at 1 nM
How it was run: (§2)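 CHO cells stably expressing SUR1/Kir6.2, seeded the day before and washed three times with PBS. Loaded with DiBAC4(3) plus diazoxide in PBS for 30 min at 37 °C. Membrane-potential fluorescence read with 488 nm excitation; compound added at 4 min, then readings every 20 s for 20 min. Mean of at least four experiments.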

[5] = molecular target: T1, Sulfonylurea receptor 1, Kir6.2 (Homo sapiens); assay: Antiarrhythmic effect in hSUR1/hKir6.2 (pancreatic KATP channel) transfected in CHO cells at 3 nM; how it was run: as §2

SMILES	inhibition [1]	inhibition [2]	inhibition [3]	inhibition [4]	inhibition [5]
CN/C(S)=N/S(=O)(=O)c1cc(CCNC(=O)c2cc(Cl)ccc2OC)ccc1N1CCOCC1	-1.6%	26.7%	89.1%		
CNC(=O)NS(=O)(=O)c1cc2c(cc1OC)OCCC2CNC(=O)c1cc(Cl)ccc1OC (single isomer, unassigned; (-))	2.5%	14.2%	105%		
C#Cc1ccc(CCNC(=O)c2cc(Cl)ccc2OC)cc1S(=O)(=O)/N=C(\S)NC	3.3%	3.4%	27.6%		
CCCOc1ccc(CCNC(=O)c2cc(Cl)ccc2OC)cc1S(=O)(=O)/N=C(\S)NC	4.2%	63.6%	103%		
COc1ccc(Cl)cc1C(=O)NCCc1ccc(OC)c(S(=O)(=O)NC(=O)NC2CCCCC2)c1	65.5%	92.8%	81.7%		
CN/C(S)=N/S(=O)(=O)c1cc(CCNC(=O)c2cc(Cl)ccc2OC)ccc1C(C)C	12%	29.3%	92.4%		
CCOc1ccc(CCNC(=O)c2cc(Cl)ccc2OC)cc1S(=O)(=O)/N=C(\S)NC	-2.7%	16.3%	75.4%		
CN/C(S)=N/S(=O)(=O)c1cc(CCNC(=O)c2cc(Cl)ccc2OC)ccc1I	1.7%	19.2%	89.2%		
CN/C(S)=N/S(=O)(=O)c1cc2c(cc1OC)OCCC2CNC(=O)c1cc(Cl)ccc1OC (single isomer, unassigned; (-))	6.8%	63%	75.7%		
CN/C(S)=N/S(=O)(=O)c1cc(CCNC(=O)c2cc(Cl)ccc2OC)ccc1-c1ccccn1	6.6%	24.4%	91.4%		
C=CCOc1ccc(CCNC(=O)c2cc(Cl)ccc2OC)cc1S(=O)(=O)/N=C(\S)NC	1.7%	31.8%	94%		
CN/C(S)=N/S(=O)(=O)c1cc(CCNC(=O)c2cc(Cl)ccc2OC)ccc1S(C)(=O)=O	1.8%	1.1%	16.4%		
CN/C(S)=N/S(=O)(=O)c1cc(CCNC(=O)c2cc(Cl)ccc2OC)ccc1OC(C)C	-4.7%	27.4%	81.1%		
CNC(=S)NS(=O)(=O)c1cc(CCNC(=O)c2cc(Cl)ccc2OC)ccc1OC	5%	24.3%	83.8%		
CN/C(S)=N/S(=O)(=O)c1cc2c(cc1OC)OCCC2CNC(=O)c1cc(Cl)ccc1OC (single isomer, unassigned; (+))	-3.9%	3.6%	70.7%		
CNC(=O)NS(=O)(=O)c1cc2c(cc1OC)OCCC2CNC(=O)c1cc(Cl)ccc1OC (single isomer, unassigned; (+))	2%	1%	0.3%		
CN/C(S)=N/S(=O)(=O)c1cc(CCNC(=O)c2cc(Cl)ccc2OC)ccc1OC(F)(F)F	0.8%	6%	64.9%		
COc1ccc(Cl)cc1C(=O)NCCc1ccc(OC)c(S(=O)(=O)/N=C(\S)NC2CCCCC2)c1	20.5%	87.6%	122%		
CCc1ccc(CCNC(=O)c2cc(Cl)ccc2OC)cc1S(=O)(=O)/N=C(\S)NC	1.3%	20.5%	92.9%		
CN/C(S)=N/S(=O)(=O)c1cc(CCNC(=O)c2cc(Cl)ccc2OC)c(C)c(C)c1OC	0.8%	6.1%	64.9%		
CN/C(S)=N/S(=O)(=O)c1cc(CCNC(=O)c2cc(Cl)ccc2OC)ccc1OCCOCCOC	1%	45.5%	96.4%		

SMILES	inhibition [1]	inhibition [2]	inhibition [3]	inhibition [4]	inhibition [5]
CNC(=O)NS(=O)(=O)c1ccc(CCNC(=O)c2cc(Cl)ccc2OC)cc1	-0.7%	62.8%	86.3%		
CN/C(S)=N/S(=O)(=O)c1cc(CCNC(=O)c2cc(Cl)ccc2OC)c(OC)c(C)c1OC	-2%	6.7%	47.8%		
CN/C(S)=N/S(=O)(=O)c1cc(CCNC(=O)c2cc(Cl)ccc2OC)ccc1-c1ccco1	-2.6%	16%	82.7%		
CN/C(S)=N/S(=O)(=O)c1cccc(CCNC(=O)c2cc(Cl)ccc2OC)c1	-4.1%	1.9%	52.7%		
COc1ccc(Cl)cc1C(=O)NCCc1ccc(OC)c(S(=O)(=O)NC(=O)N(C)C)c1	-3.6%	-3.2%	25%		
CN/C(S)=N/S(=O)(=O)c1cc(CCNC(=O)c2cc(Cl)ccc2OC)ccc1F	-3.9%	-1.3%	18.1%		
CCCc1ccc(CCNC(=O)c2cc(Cl)ccc2OC)cc1S(=O)(=O)/N=C(\S)NC	2.3%	41.5%	97.1%		
COc1ccc(Cl)cc1C(=O)NCCc1ccc(OC)c(S(=O)(=O)/N=C(/N)S)c1	1.6%	11.2%	64.7%		
CN/C(S)=N/S(=O)(=O)c1cc(CCNC(=O)c2cc(Cl)ccc2OC)ccc1C	1.9%	21%	74.8%		
CNC(=O)NS(=O)(=O)c1cc(CCNC(=O)c2cc(Cl)ccc2OC)c(OC)cc1OC	-0.6%	2.8%	13.5%		
CN/C(S)=N/S(=O)(=O)c1cc(CCNC(=O)c2cc(Cl)ccc2OC)ccc1OCCOC	12.5%	26.2%	49.5%		
CN/C(S)=N/S(=O)(=O)c1cc(CCNC(=O)c2cc(Cl)ccc2OC)ccc1Cl	2.3%	2.8%	40.1%		
CN/C(S)=N/S(=O)(=O)c1cc(CCNC(=O)c2cc(Cl)ccc2OC)cc(OC)c1OC	-3.8%	-2.12%	-2.34%		
CN/C(S)=N/S(=O)(=O)c1cc(CCNC(=O)c2cc(Cl)ccc2OC)c(OC)cc1OC	-1%	0.7%	30.5%		
CNC(=O)NS(=O)(=O)c1cc(CCNC(=O)c2cc(Cl)ccc2OC)ccc1OC	-2.8%	-1.3%	43.9%		
CN/C(S)=N/S(=O)(=O)c1cc(CCNC(=O)c2cc(Cl)ccc2OC)ccc1[S+](C)[O-] (stereo not given)	1.9%	2.4%	17.6%		
CN/C(S)=N/S(=O)(=O)c1cc(CCNC(=O)c2cc(Cl)ccc2OC)ccc1Br	3.3%	2.2%	67.7%		
COc1ccc(Cl)cc1C(=O)NCCc1ccc(S(=O)(=O)NC(=O)NC2CCCCC2)cc1				24%	73.3%
CN/C(S)=N/S(=O)(=O)c1cc(CCNC(=O)c2cc(Cl)ccc2OC)ccc1SC	-2.1%	15.2%	81.4%		
CN/C(S)=N/S(=O)(=O)c1cc(CCNC(=O)c2cc(Cl)ccc2OC)ccc1-c1ccccc1	9.4%	33%	67.7%		
CN/C(S)=N/S(=O)(=O)c1cc(CCNC(=O)c2cc(Cl)ccc2OC)ccc1-c1cccnc1	4.4%	10.2%	62.3%		
